This is an account of results in ChEMBL document CHEMBL5036376, “C20-nor-Abietane and Three Abietane Diterpenoids from Plectranthus mutabilis Leaves as P-Glycoprotein Modulators” (ACS Med Chem Lett, 2022).

The target in data set [1] is T1, ATP-dependent translocase ABCB1 (Homo sapiens, UniProt P08183). Put plainly: Stimulation of P-gp in human multidrug resistant NCI-H460/R cells assessed as fluorescence activity ratio at 10 uM for 72 mins by Rho123 accumulation assay relative to control. As to conditions: nci-h460, 1.2 h; call rule not given here.
Data set [2] concerns the target T1, ATP-dependent translocase ABCB1. Put plainly: Stimulation of P-gp in human multidrug resistant NCI-H460/R cells assessed as decrease in Rho123 accumulation by measuring mean fluorescence intensity at 10 uM incubated for 72 hrs followed by rhodamine 123 measured after 30 mins by flow cytometry. To be noted: nci-h460, 72.5 h. An outline of the steps: (§1)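 NCI-H460/R cells treated with the test agent for 72 h, then loaded with Rho123 for 30 min; intracellular mean fluorescence intensity (MFI) measured. References are untreated NCI-H460/R (MDR control) and parental NCI-H460 (sensitive control). FAR = MFI treated/MFI MDR control; SI = MFI treated × 100/MFI sensitive control; mean ± SE. Tariquidar is the P-gp inhibitor comparator.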
On the technique in general: In flow cytometry, cells or beads pass a laser one at a time.

Data set [3] in a line: Selectivity index, ratio of mean fluorescence intensity for stimulation of P-gp in human multidrug resistant NCI-H460/R cells to mean fluorescence intensity for stimulation of P-gp in human NCI-H460 cells assessed as decrease in Rho123 accumulation at 10 uM for 72 mins. The class given is functional. To be noted: 1.2 h.
Data set [4] relates to NCI-H460. Put plainly: Anticancer activity against human NCI-H460 cells assessed as reduction in cell viability measured after 72 hrs by MTT assay. The class given is functional, cell-based. As to conditions: NCI-H460, 72 h. An outline of the steps:
(§2)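 MTT read-out of metabolic activity (viability) in sensitive NSCLC NCI-H460, its P-gp-overexpressing MDR subline NCI-H460/R and normal embryonic lung fibroblasts MRC-5. Isolated diterpenes were tested at 2, 5, 10, 20 and 50 μM and acetone extract at 2, 5, 10, 20 and 50 μg/mL. IC50 was reported in μM for compounds and μg/mL for extract.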
In general terms: Tetrazolium assays rely on reduction of a dye to a coloured formazan, in cell work by metabolically active cells.

A short description of data set [5]: Selectivity index, ratio of mean fluorescence intensity for stimulation of P-gp in human multidrug resistant NCI-H460/R cells to mean fluorescence intensity for stimulation of P-gp in human NCI-H460 cells assessed as decrease in Rho123 accumulation at 5 uM for 30 mins. The class given is functional. As to conditions: 0.5 h.
Data set [6] can be described thus: Selectivity index, ratio of IC50 for cytotoxicity against human MRC-5 cells to of IC50 for anticancer activity against human NCI-H460 cells. The class given is toxicity, cell-based. To be noted: for selectivity ratio: MRC-5 cells versus NCI-H460 cells, read-out: Ratio IC50. An outline of the steps: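 Selectivity index is the MRC-5 IC50 divided by the NCI-H460 IC50. Both come from MTT viability assays over 2–50 μM (compounds) or 2–50 μg/mL (extract).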

Data set [7] deals with T1, ATP-dependent translocase ABCB1. Put plainly: Stimulation of P-gp in human multidrug resistant NCI-H460/R cells assessed as fluorescence activity ratio at 10 uM for 30 mins by Rho123 accumulation assay relative to control. As to conditions: nci-h460, 0.5 h.
Data set [8] shares this target. Put plainly: Stimulation of P-gp in human multidrug resistant NCI-H460/R cells assessed as fluorescence activity ratio at 5 uM for 30 mins by Rho123 accumulation assay relative to control. To be noted: nci-h460, 0.5 h.
The target is the same in data set [9]. Put plainly: Stimulation of P-gp in human multidrug resistant NCI-H460/R cells assessed as fluorescence activity ratio at 5 uM for 72 mins by Rho123 accumulation assay relative to control. As to conditions: nci-h460, 1.2 h.
Data set [10] can be described thus: Selectivity index, ratio of mean fluorescence intensity for stimulation of P-gp in human multidrug resistant NCI-H460/R cells to mean fluorescence intensity for stimulation of P-gp in human NCI-H460 cells assessed as decrease in Rho123 accumulation at 10 uM for 30 mins. The class given is functional. To be noted: 0.5 h.
The target of data set [11] is T1, ATP-dependent translocase ABCB1. Put plainly: Stimulation of P-gp in human multi drug resistant NCI-H460/R cells assessed as decrease in Rho123 accumulation by measuring mean fluorescence intensity at 10 uM incubated for 30 mins in presence of rhodamine 123by flow cytometry. To be noted: nci-h460, 0.5 h. An outline of the steps:
(§3)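 NCI-H460/R (P-gp-overexpressing NSCLC) cells exposed to the test agent together with Rho123 for 30 min; mean fluorescence intensity (MFI) read. Untreated NCI-H460/R serve as MDR control and parental NCI-H460 as sensitive control. FAR = MFI treated/MFI MDR control; SI = MFI treated × 100/MFI sensitive control; mean ± SE. Tariquidar is the P-gp inhibition positive control.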

The target is the same in data set [12]. Put plainly: Stimulation of P-gp in human multi-drug resistant NCI-H460/R cells assessed as decrease in Rho123 accumulation by measuring mean fluorescence intensity at 5 uM incubated for 30 mins in presence of rhodamine 123 by flow cytometry. As to conditions: nci-h460, 0.5 h. An outline of the steps:
as §3

Data set [13] is described as follows: Selectivity index, ratio of mean fluorescence intensity for stimulation of P-gp in human multidrug resistant NCI-H460/R cells to mean fluorescence intensity for stimulation of P-gp in human NCI-H460 cells assessed as decrease in Rho123 accumulation at 5 uM for 72 mins. The class given is functional. As to conditions: 1.2 h.
A further data set has as its system MRC5. Put plainly: Cytotoxicity against human MRC-5 cells assessed as reduction in cell viability measured after 72 hrs by MTT assay. The class given is cell-based. To be noted: MRC5, 72 h. An outline of the steps: as §2
The target in data set [14] is T1, ATP-dependent translocase ABCB1. Put plainly: Stimulation of P-gp in human multidrug resistant NCI-H460/R cells assessed as decrease in Rho123 accumulation by measuring mean fluorescence intensity at 5 uM incubated for 72 hrs followed by rhodamine 123 measured after 30 mins by flow cytometry. As to conditions: nci-h460, 72.5 h. The procedure, abridged: as §1
Data set [15] deals with NCI-H460. Put plainly: Anticancer activity against human multi-drug resistant NCI-H460/R cells assessed as reduction in cell viability measured after 72 hrs by MTT assay. The class given is functional, cell-based. As to conditions: NCI-H460, 72 h. The procedure, abridged:
as §2

The target in data set [16] is T1, ATP-dependent translocase ABCB1. Put plainly: Stimulation of P-gp in human multidrug resistant NCI-H460/R cells assessed as decrease in Rho123 accumulation by measuring mean fluorescence intensity at 0.05 uM incubated for 72 hour followed by rhodamine 123 measured after 30 mins by flow cytometry. As to conditions: nci-h460, 72 h. An outline of the steps: as §1

The target is the same in data set [17]. Put plainly: Stimulation of P-gp in human multidrug resistant NCI-H460/R cells assessed as fluorescence activity ratio at 50 uM for 30 mins by Rho123 accumulation assay relative to control. To be noted: nci-h460, 0.5 h. An outline of the steps: (§4)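 Rho123 and test agent given together to NCI-H460/R cells for 30 min, then mean fluorescence intensity (MFI) read. FAR = MFI of treated MDR cells / MFI of untreated MDR cells. SI = (MFI of treated MDR cells × 100) / MFI of untreated sensitive NCI-H460 cells. Tariquidar was the P-gp inhibition control. Mean ± SE.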

For data set [18] the target is unchanged. Put plainly: Stimulation of P-gp in human multi-drug resistant NCI-H460/R cells assessed as decrease in Rho123 accumulation by measuring mean fluorescence intensity at 50 uM incubated for 30 mins in presence of rhodamine 123 by flow cytometry. As to conditions: nci-h460, 0.5 h. An outline of the steps:
as §3

Data set [19] can be described thus: Selectivity index, ratio of mean fluorescence intensity for stimulation of P-gp in human multidrug resistant NCI-H460/R cells to mean fluorescence intensity for stimulation of P-gp in human NCI-H460 cells assessed as decrease in Rho123 accumulation at 50 uM for 30 mins. The class given is functional. As to conditions: 0.5 h. The procedure, abridged:
as §4

Data set [20] concerns the target T1, ATP-dependent translocase ABCB1. Put plainly: Stimulation of P-gp in human multidrug resistant NCI-H460/R cells assessed as fluorescence activity ratio at 0.05 uM […] by Rho123 accumulation assay relative to control. As to conditions: nci-h460, 1.2 h.
Data set [21] is described as follows: Selectivity index, ratio of mean fluorescence intensity for stimulation of P-gp in human multidrug resistant NCI-H460/R cells to mean fluorescence intensity for stimulation of P-gp in human NCI-H460 cells assessed as decrease in Rho123 accumulation at 0.05 uM for […]. The class given is functional.

T1 sequence (P08183 whole entry): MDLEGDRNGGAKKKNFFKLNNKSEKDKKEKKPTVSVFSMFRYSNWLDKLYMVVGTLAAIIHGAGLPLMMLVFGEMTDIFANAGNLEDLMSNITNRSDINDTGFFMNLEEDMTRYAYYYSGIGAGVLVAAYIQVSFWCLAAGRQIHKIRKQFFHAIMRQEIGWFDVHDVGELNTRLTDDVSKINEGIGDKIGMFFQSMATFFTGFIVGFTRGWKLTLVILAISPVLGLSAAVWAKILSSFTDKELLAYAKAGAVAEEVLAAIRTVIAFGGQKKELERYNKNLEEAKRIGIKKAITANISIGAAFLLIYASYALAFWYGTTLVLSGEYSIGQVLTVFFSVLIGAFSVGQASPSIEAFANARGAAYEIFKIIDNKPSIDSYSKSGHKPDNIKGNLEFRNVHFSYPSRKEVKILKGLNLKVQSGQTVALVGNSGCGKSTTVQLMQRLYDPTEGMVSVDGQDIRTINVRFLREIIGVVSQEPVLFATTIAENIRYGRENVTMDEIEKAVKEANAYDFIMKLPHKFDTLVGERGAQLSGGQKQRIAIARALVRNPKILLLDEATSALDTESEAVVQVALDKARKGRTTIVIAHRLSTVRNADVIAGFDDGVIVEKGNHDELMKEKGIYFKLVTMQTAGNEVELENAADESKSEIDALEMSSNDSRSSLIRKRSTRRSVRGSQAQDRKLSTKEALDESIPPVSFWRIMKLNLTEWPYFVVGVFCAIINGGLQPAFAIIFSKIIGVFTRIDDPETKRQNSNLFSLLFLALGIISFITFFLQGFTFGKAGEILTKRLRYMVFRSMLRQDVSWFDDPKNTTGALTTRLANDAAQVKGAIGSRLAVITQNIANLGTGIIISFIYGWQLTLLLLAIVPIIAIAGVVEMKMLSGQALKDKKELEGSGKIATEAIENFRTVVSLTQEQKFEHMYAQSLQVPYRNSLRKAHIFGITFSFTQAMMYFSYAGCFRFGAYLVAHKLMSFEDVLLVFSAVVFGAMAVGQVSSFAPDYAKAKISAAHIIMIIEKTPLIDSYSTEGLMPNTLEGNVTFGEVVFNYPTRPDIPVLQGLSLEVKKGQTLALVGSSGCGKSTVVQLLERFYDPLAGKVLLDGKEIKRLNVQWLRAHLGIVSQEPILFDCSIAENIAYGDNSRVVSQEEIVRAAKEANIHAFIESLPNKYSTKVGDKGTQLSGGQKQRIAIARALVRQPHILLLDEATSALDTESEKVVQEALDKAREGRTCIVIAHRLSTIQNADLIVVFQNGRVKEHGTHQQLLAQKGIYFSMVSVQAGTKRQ

Usually IC50 stands for the midpoint of a concentration-inhibition curve. On to `CC(C)c1c(O)c(O)c2c(c1O)C(=O)C(O)=C1C(C)(C)CCC[C@@]12C`, for which the Ratio stood at 0.14 in [1], 0.49 in data set [7], 2.45 in [8] and 0.21 in [9]. For the same compound, the Flu intensity in data set [2] is 109.7; in data set [11], 253; in [12], 1258.8; in data set [14] it was 173.5. The “Selectivity Index” value is on record as 4.43 in [3], 58.52 in data set [5], 11.76 in data set [10] and 7 in [13]. Besides, the IC50 in the data set with NCI-H460 [4] is 14.1 µM; with MRC5, 35.5 µM; in the data set with NCI-H460 [15] it was 14.5 µM. Also, the selectivity ratio in [6] worked out at 2.5.

As for `CC(=O)O[C@H]1C(=O)[C@@]2(C)[C@H]([C@H](OC(=O)c3ccccc3)[C@]3(O)C[C@H](OC(=O)[C@H](O)[C@@H](NC(=O)c4ccccc4)c4ccccc4)C(C)=C1C3(C)C)[C@]1(OC(C)=O)CO[C@@H]1C[C@@H]2O` [PACLITAXEL], the IC50 in the data set on NCI-H460 [4] turned out to be 0.0006 µM; in the data set on MRC5, 0.523 µM; in the data set with NCI-H460 [15], 0.117 µM. For the same compound, the selectivity ratio in data set [6] turned out to be 872.

As for `CC(C)C1=C(O)C(=O)[C@@]23O[C@@]2(C(=O)C(O)=C2C(C)(C)CCC[C@@]23C)C1=O`, the Ratio was determined as 0.34 in [1], 1.3 in data set [7], 1.39 in data set [8] and 0.36 in data set [9]. The Flu intensity in data set [2] was 276.6; in [11], 666.1; in [12], 711.6; in data set [14], 289.7. Moreover, the “Selectivity Index” value in [3] came to 11.16; in data set [5], 33.08; in data set [10], 30.97; in [13], 11.68. For the same compound, the IC50 in the data set on NCI-H460 [4] is 20.2 µM; in the data set on MRC5 it was 40.2 µM; with NCI-H460 [15], 17.3 µM. Moreover, in data set [6], the selectivity ratio was found to be 2.

With `CC(C)c1cc2c(c(O)c1O)[C@@]1(O)CCCC(C)(C)[C@@H]1C(=O)C2=O`, the Ratio amounted to 0.31 in data set [1], 1.12 in data set [7], 1.16 in data set [8] and 0.33 in data set [9]. For the same compound, the Flu intensity in data set [2] came out at 254.5; in data set [11] it was 573; in [12] it was 595.3; in [14], 265.9. The “Selectivity Index” value in data set [3] was found to be 10.26; in [5], 27.68; in data set [10], 26.64; in [13] it was 10.72. Besides, the IC50 in the data set on NCI-H460 [4], in the data set with MRC5 and in the data set with NCI-H460 [15] was > 50 µM throughout. Further, the “Ratio IC50” value in data set [6] is “Not Active”.

As for `COc1cccc2c1C(=O)c1c(O)c3c(c(O)c1C2=O)C[C@@](O)(C(=O)CO)C[C@@H]3O[C@H]1C[C@H](N)[C@H](O)[C@H](C)O1` [DOXORUBICIN], the IC50 in the data set with NCI-H460 [15] came to 1.62 µM.

Consider `COc1cc2c(cc1OC)CN(CCc1ccc(NC(=O)c3cc(OC)c(OC)cc3NC(=O)c3cnc4ccccc4c3)cc1)CC2` [TARIQUIDAR], for which the Flu intensity in [16] and in [18] was 3004 each time. Also, the Ratio in data set [17] and in data set [20] was 3.7 each time. For the same compound, the “Selectivity Index” value in [19] and in [21] was 121.16 each time.

Regarding `CC(C)C1=C(O)C(=O)C2=C(C(=O)C(O)=C3C(C)(C)CCC[C@]23C)C1=O`, the Ratio in data set [1] was 0.3; in data set [7] it was 1.93; in data set [8], 1.3; in data set [9], 0.34. Further, the Flu intensity in [2] was found to be 242; in [11], 991.3; in [12], 669.6; in [14] it was 277.3. In addition, the “Selectivity Index” value in data set [3] is reported as 9.76; in data set [5] it was 31.13; in data set [10], 46.09; in data set [13], 11.18. Moreover, the values for the IC50 in the data set on NCI-H460 [4], in the data set on MRC5 and in the data set on NCI-H460 [15] were 23 µM, 44.1 µM and 20.4 µM, respectively. Also, the selectivity ratio in data set [6] worked out at 2.
